Test results reported in ChEMBL document CHEMBL5338796, “Discovery of a Selective and Orally Bioavailable FGFR2 Degrader for Treating Gastric Cancer” (J Med Chem, 2023).
Calls of active or inactive are those of the source. The calls are words filed in the database; no cut-off is given here.

Assays:
[1] = target: Fibroblast growth factor receptor (Homo sapiens) (UniProt P22607+P11362+P22455+P21802); assay: Induction of FGFR degradation in human KATO III stomach cancer cell line assessed as reduction in FGFR phosphorylation at A-loop Tyr656/657 residue at 25 nM measured for 6 hrs; type: cell-based
Outline: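 KATO III cells treated 6 h at the indicated concentrations with degrader or BGJ398; FGFR A-loop Tyr656/657 autophosphorylation monitored by immunoblot.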

[2] = test system: SNU-16; assay: Antitumor activity against human SNU-16 cells xenografted in BALB/c nude mouse assessed as reduction in PLCgamma phosphorylation in tumor at 20 mg/kg, po measured at 4 hrs; type: functional, organism-based
Outline: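 Female BALB/c nude mice, 5 weeks old (20–22 g), s.c. right-flank SNU-16 implants, randomized by body weight into groups (n = 5) once tumours reached 50–100 mm3. Dosing 20 mg/kg/day intragastric in 0.5% CMC-Na for 15 d; vehicle controls. Tumour width and length measured every 2 days; tumours harvested 4 h after last dose and lysates immunoblotted for pFGFR, FGFR2, pPLCγ, pErk.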

[3] = target: T1, Protein cereblon/Fibroblast growth factor receptor 2 (Homo sapiens, UniProt P21802+Q96SW2); assay: PROTAC activity at CRBN/FGFR2 in human KATO III stomach cancer cell line assessed as FGFR2 degradation by measuring FGFR2 expression level at 100 to 500 nM measured for 6 hrs by Western blotting analysis; type: cell-based; details: dose 100-500 nM
T1 sequence (P21802 22-821 limits assumed): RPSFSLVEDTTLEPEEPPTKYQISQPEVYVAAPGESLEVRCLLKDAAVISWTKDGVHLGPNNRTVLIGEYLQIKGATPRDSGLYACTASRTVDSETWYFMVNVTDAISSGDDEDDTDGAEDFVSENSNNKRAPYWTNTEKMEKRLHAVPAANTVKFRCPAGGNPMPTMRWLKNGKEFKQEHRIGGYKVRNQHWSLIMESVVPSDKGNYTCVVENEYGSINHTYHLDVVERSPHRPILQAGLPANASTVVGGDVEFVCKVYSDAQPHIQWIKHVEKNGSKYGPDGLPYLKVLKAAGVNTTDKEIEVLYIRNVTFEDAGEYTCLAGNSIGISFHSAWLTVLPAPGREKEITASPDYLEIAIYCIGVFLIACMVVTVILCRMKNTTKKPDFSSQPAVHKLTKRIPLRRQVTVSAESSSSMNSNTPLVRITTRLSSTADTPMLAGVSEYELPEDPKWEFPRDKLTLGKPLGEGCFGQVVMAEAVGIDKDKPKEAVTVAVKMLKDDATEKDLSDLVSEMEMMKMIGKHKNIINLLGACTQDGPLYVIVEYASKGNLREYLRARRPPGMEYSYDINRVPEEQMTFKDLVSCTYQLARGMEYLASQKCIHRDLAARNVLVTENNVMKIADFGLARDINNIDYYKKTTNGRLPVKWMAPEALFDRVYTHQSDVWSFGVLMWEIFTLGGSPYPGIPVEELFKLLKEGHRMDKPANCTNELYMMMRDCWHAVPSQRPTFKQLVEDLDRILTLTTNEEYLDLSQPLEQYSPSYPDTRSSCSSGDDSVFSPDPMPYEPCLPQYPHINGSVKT
T1 sequence (Q96SW2 whole entry partner): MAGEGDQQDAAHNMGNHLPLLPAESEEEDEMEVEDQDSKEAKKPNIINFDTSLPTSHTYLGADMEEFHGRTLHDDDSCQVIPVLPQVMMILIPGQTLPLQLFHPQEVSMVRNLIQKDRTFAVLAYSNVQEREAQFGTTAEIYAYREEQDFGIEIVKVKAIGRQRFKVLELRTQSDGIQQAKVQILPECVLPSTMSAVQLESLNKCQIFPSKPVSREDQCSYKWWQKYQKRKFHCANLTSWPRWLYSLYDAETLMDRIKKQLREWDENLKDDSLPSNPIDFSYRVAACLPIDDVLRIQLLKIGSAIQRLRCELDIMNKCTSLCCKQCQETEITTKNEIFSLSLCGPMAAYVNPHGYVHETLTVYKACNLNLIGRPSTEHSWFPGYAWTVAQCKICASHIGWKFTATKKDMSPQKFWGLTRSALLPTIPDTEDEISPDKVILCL
Outline: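 KATO III cells treated 6 h across 0.5–10,000 nM (DMSO stock, final DMSO below 0.5%); FGFR2 immunoblotted, quantified as FGFR2/β-actin ratio normalized to DMSO-treated cells, three independent biological experiments; DC50 and Dmax derived from the curve.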

[4] = target: T1, Protein cereblon/Fibroblast growth factor receptor 2; assay: PROTAC activity at CRBN/FGFR2 in human KATO III stomach cancer cell line assessed as FGFR2 degradation by measuring maximum efficacy at 0.5 to 10000 nM measured for 6 hrs by Western blotting analysis relative to control; type: cell-based; details: dose 0.5-10000 nM
Outline: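 KATO III cells treated for 6 h at the stated concentrations, added from 10 mM DMSO stocks (final DMSO below 0.5%). Cells were washed with PBS and lysed in 2× loading buffer, then run on SDS-PAGE and blotted to PVDF. Anti-FGFR2 was applied overnight at 4 °C, with ECL detection. FGFR2 was expressed as FGFR2/β-actin, normalized to DMSO-treated cells, from three independent biological experiments.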

[5] = target: Fibroblast growth factor receptor 1 (Homo sapiens) (UniProt P11362); assay: Induction of FGFR1 degradation in human NCI-H1581 cells at 100 nM measured for 6 hrs Western blot analysis relative to control; type: cell-based
Sequence of Fibroblast growth factor receptor 1 (Homo sapiens) (P11362 22-822 limits assumed): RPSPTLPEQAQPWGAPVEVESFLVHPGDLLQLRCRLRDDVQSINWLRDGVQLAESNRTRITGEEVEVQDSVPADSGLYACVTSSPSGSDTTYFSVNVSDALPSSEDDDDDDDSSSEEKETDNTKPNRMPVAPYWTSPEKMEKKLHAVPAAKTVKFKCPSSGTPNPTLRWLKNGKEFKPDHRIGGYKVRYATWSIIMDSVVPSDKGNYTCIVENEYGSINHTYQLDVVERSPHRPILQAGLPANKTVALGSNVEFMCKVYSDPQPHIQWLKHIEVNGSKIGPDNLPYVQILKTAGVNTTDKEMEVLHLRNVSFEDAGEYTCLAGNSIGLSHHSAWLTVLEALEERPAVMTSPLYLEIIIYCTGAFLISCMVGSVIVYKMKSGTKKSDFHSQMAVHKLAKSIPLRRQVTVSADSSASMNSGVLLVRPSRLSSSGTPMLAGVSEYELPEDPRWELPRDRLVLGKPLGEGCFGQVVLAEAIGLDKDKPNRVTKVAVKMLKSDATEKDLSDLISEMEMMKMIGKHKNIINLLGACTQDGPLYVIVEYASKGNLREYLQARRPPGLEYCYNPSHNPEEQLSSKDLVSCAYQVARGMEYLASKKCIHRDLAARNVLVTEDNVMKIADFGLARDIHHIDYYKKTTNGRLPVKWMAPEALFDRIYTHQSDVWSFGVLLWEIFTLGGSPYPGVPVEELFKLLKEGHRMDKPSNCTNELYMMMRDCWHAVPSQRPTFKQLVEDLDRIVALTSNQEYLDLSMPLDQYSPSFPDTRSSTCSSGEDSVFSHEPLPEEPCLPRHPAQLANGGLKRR
Outline: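 NCI-H1581 (FGFR1), MCF7 (FGFR3) and Huh7 (FGFR4) cells, which endogenously express the isoforms, treated with 100 nM for 6 h; isoform levels by Western blot against β-actin, three biologically independent experiments.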

[6] = test system: BaF3; assay: Antiproliferative activity against mouse BaF3 cells expressing Tel-FGFR2 assessed as cell growth inhibition measured after 72 hrs by celltiter-glo reagent based assay; type: functional; details: BaF3, 72 h
Outline: (§1)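 Ba/F3 cells stably expressing cytoplasmic TEL-FGFR1, -2, -3 or -4 fusions were treated in 96-well format, final DMSO 0.1%, for 72 h. Viability read by CellTiter-Glo luminescence after 10 min at room temperature. Inhibition calculated from blank- and control-corrected RLU; IC50 from 4-parameter concentration–response fit.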

[7] = test system: BaF3; assay: Antiproliferative activity against mouse BaF3 cells expressing Tel-FGFR3 assessed as cell growth inhibition measured after 72 hrs by celltiter-glo reagent based assay; type: functional; details: BaF3, 72 h; outline: as §1
[8] = target: T1, Protein cereblon/Fibroblast growth factor receptor 2; assay: PROTAC activity at CRBN/FGFR2 in human KATO III stomach cancer cell line assessed as FGFR2 degradation measured for 6 hrs in presence of bortezomib by immunoblot analysis; type: cell-based
Outline: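 KATO III cells were pretreated with 1 μM proteasome inhibitor (MG132 or bortezomib), then exposed to degrader at 100 nM for 6 h. FGFR2 was read by immunoblot against β-actin loading, with ECL detection.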

[9] = target: T1, Protein cereblon/Fibroblast growth factor receptor 2; assay: PROTAC activity at CRBN/FGFR2 in human KATO III stomach cancer cell line membrane assessed as reduction in membrane bound FGFR2 at 100 nM measured for 6 hrs by flow cytometry analysis; type: cell membranes
Outline: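 Approx. 2 × 10^6 KATO III cells were treated 6 h at 100 nM. They were washed in cold PBS and stained with anti-FGFR2 (1:100, 4 °C, 1 h), then with Alexa Fluor 488 secondary (1:500, 4 °C, 1 h). Surface FGFR2 was read by flow cytometry on at least 100,000 events, with 488 nm excitation and FITC detection at 519 nm.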

[10] = test system: NCI-H716; assay: Antiproliferative activity against human NCI-H716 cells assessed as reduction in cell viability measured for 72 hrs by celltiter-glo reagent based assay; type: functional; details: NCI-H716, 72 h
Outline: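 Cancer lines KATO III, SNU16, NCI-H716, NCI-H1975, MV-4-11 and HEK293T treated 72 h; antiproliferative IC50 given as mean ± s.d. from three independent biological experiments.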

[11] = Toxicity in ICR mouse assessed as change in heart weight at 20 mg/kg, po measured for 30 days; type: organism-based; details: in vivo, 720 h, time 30 day
Outline: (§2)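 ICR mice (n = 6) were dosed orally at 20 mg/kg/day for 30 days, alongside vehicle-treated controls. Mortality and clinical signs were checked daily. At the end, body and organ weights were recorded. Heart, liver, spleen, lung and kidney were examined by hematoxylin and eosin staining.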

[12] = Hepatotoxicity in ICR mouse assessed as effect on AST level at 20 mg/kg, po measured for 30 days; type: toxicity, organism-based; details: in vivo, 720 h, time 30 day
Outline: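 ICR mice given 20 mg/kg/day orally for 30 days (n = 6), vehicle controls; mortality and clinical signs checked daily, then AST/ALT and creatinine, organ weights, haematology and H&E of heart, liver, spleen, lung, kidney.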

[13] = Toxicity in ICR mouse assessed as morphological changes in liver at 20 mg/kg, po measured for 30 days by hematoxyin-eosin staining based analysis; type: organism-based; details: in vivo, 720 h, time 30 day; outline: as §2
[14] = Toxicity in ICR mouse assessed as morphological changes in spleen at 20 mg/kg, po measured for 30 days by hematoxyin-eosin staining based analysis; type: organism-based; details: in vivo, 720 h, time 30 day; outline: as §2
[15] = Toxicity in ICR mouse assessed as morphological changes in kidney at 20 mg/kg, po measured for 30 days by hematoxyin-eosin staining based analysis; type: organism-based; details: in vivo, 720 h, time 30 day; outline: as §2
[16] = Toxicity in BALB/c mouse xenografted with human SNU-16 cells assessed as body weight loss at 20 mg/kg, po administered for 15 days and measured on day 2; type: organism-based; details: in vivo, 48 h, time 2 day
Outline: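 Female BALB/c nude mice, 5 weeks old (20–22 g), carried subcutaneous SNU-16 xenografts in the right flank. Dosing began at mean tumor volume 50–100 mm3, after randomization by body weight, n = 5. Mice received 20 mg/kg/day by gavage in 0.5% CMC-Na, QD for 15 d, with vehicle controls. Body weight was measured every 2 days.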

[17] = Cmax in mouse at 20 mg/kg, po measured at 0.25 to 24 hrs by LC-MS/MS analysis; details: in vivo

Activity [1]: Active
Activity [3]: 70%
Emax [4]: 80%
Activity [5]: 43%
IC50 [6]: 10.3 nM
IC50 [7]: 139 nM
Activity [8]: inactive
Activity [9]: Active
IC50 [10]: 3.2 nM
Cmax [17]: 82.1 ng/mL
SMILES: COc1cc(OC)c(Cl)c(NC(=O)N(C)c2cc(Nc3ccc(N4CCN(C(=O)C5CCN(c6ccc7c(c6)C(=O)N(C6CCC(=O)NC6=O)C7=O)CC5)CC4)cc3)ncn2)c1Cl (configuration not stated)
Activity [2]: Active
Activity [11]: Non-Toxic
Activity [12]: Non-Toxic
Activity [13]: Non-Toxic
Activity [14]: Non-Toxic
Activity [15]: Non-Toxic
Activity [16]: Non-Toxic
